Source: ChEMBL document CHEMBL1135254, “Novel N-[1-(1-substituted 4-piperidinylmethyl)-4-piperidinyl]benzamides as potent colonic prokinetic agents” (Bioorg Med Chem Lett, 2002)
pIC50: −log10 of the molar value.

What was measured:
Canis familiaris [1] = experiment: Gastrointestinal motility was reported after intravenous administration at a dose 1 mg/kg to dogs in stomach; assay type: functional, Canis lupus familiaris
Summary of the method: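 Contractions were recorded by force transducers implanted on the gastric antrum and analyzed by computer. The motor index is the area between the contraction wave and baseline, i.e. amplitude (voltage) × time in min over a fixed period. The index for the 30 min after dosing is expressed as a percentage of that for the 30 min before.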

[2] = target: 5-hydroxytryptamine receptor 4 (Cavia porcellus, UniProt O70528); experiment: Inhibitory activity against 5-hydroxytryptamine 4 receptor of guinea pig striatum using [3H]GR-113808 as radioligand; assay type: tissue-based
Chain of 5-hydroxytryptamine receptor 4 (O70528 whole entry): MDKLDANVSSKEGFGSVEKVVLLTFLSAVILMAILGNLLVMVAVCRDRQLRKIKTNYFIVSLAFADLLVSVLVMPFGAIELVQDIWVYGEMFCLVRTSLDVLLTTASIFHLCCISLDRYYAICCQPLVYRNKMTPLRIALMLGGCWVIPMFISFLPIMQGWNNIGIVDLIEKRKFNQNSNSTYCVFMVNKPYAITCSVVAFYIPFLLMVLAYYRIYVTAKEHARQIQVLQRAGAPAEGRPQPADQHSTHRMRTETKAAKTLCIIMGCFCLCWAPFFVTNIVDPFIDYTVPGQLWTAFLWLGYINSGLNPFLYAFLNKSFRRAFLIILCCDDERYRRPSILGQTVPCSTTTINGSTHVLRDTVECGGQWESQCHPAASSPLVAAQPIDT

Canis familiaris [3] = experiment: Gastrointestinal motility was reported after intravenous administration at a dose 1 mg/kg to dogs as induction number of GMC (gaint migrating contractions); assay type: functional, Canis lupus familiaris
Summary of the method: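 Colonic contractions were recorded by a force transducer implanted on the ascending colon and analyzed by computer. Colonic motility is expressed as the number of giant migrating contractions induced after dosing.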

Mus musculus = organism: Mus musculus; experiment: Dose at which the compound induced fecal excretion in mice; assay type: organism-based, Feces; conditions: in vivo
Summary of the method: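 Unfasted mice were dosed subcutaneously, and fecal excretion was the read-out.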

| SMILES | Gastric motor index, % of pre-dose (Canis familiaris [1]) | pIC50 [2] | Induction number (Canis familiaris [3]) | Dose (Mus musculus) |
| --- | --- | --- | --- | --- |
| COc1cc(N)c(Cl)cc1C(=O)NC1CCN(CC2CCN(C(=O)CCCN)CC2)CC1 | 130% | 8.40 | 5 |  |
| COc1cc(N)c(Cl)cc1C(=O)NC1CCN(CC2CCN(C(=O)CN)CC2)CC1 | 165% | 8.03 | 5 |  |
| CCCC(N)C(=O)N1CCC(CN2CCC(NC(=O)c3cc(Cl)c(N)cc3OC)CC2)CC1 (stereo not drawn) | 117% | 8.59 | 1 |  |
| COc1cc(N)c(Cl)cc1C(=O)NC1CCN(CC2CCN(C(=O)C(C)N)CC2)CC1 (stereo not drawn) | 127% | 8.30 |  |  |
| COc1cc(N)c(Cl)cc1C(=O)NC1CCN(CC2CCN(C(=O)CCCCN)CC2)CC1 | 112% | 8.41 |  |  |
| COc1cc(N)c(Cl)cc1C(=O)NC1CCN(CC2CCN(C(=O)C(N)C(C)C)CC2)CC1 (stereo not drawn) | 147% | 8.60 |  |  |
| COc1cc(N)c(Cl)cc1C(=O)NC1CCN(CC2CCN(C(=O)CCN)CC2)CC1 | 107% | 8.02 | 3 |  |
| COc1cc(N)c(Cl)cc1C(=O)NC1CCN(CC2CCN(CCCN)CC2)CC1 | 151% | 7.87 | 7 |  |
| COc1cc(N)c(Cl)cc1C(=O)NCC(O)CN1CCC(CN2CCC(N)CC2)CC1 (stereo not drawn) |  | 7.39 |  |  |
| COc1cc(N)c(Cl)cc1C(=O)NC1CCN(CC2CCN(CCCCCN)CC2)CC1 | 194% | 7.95 | 4 |  |
| COc1cc(N)c(Cl)cc1C(=O)NC1CCN(C(=O)C2CCN(C(=O)CCCN)CC2)CC1 | 132% | 6.37 | 2 |  |
| COc1cc(N)c(Cl)cc1C(=O)NC1CCN(CC2CCN(CCCNS(C)(=O)=O)CC2)CC1 | 151% | 7.68 | 2 |  |
| COc1cc(N)c(Cl)cc1C(=O)NC1CCN(CC2CCN(C(=O)C(C)(C)N)CC2)CC1 | 112% | 8.59 |  |  |
| COc1cc(N)c(Cl)cc1C(=O)NC1CCN(CC2CCN(CC(C)CN)CC2)CC1 (stereo not drawn) | 177% | 7.84 | 1 |  |
| COc1cc(N)c(Cl)cc1C(=O)NC1CCN(CC2CCN(CCCCN)CC2)CC1 | 148% | 8.19 | 6 | > 1 mg/kg |
| COc1cc(N)c(Cl)cc1C(=O)NC1CCN(CC2CCN(C(=O)C(C)CN)CC2)CC1 (stereo not drawn) | 121% | 8.29 |  |  |
| COc1cc(N)c(Cl)cc1C(=O)NC1CCN(CC2CCN(CCN)CC2)CC1 | 127% | 7.84 |  |  |
| COc1cc(N)c(Cl)cc1C(=O)NC1CCN(CC2CCN(CC(O)CN)CC2)CC1 (stereo not drawn) | 121% | 7.84 |  |  |
| CCOc1cc(N)c(Cl)cc1C(=O)NCC1CN(Cc2ccc(F)cc2)CCO1 (stereo not drawn) [MOSAPRIDE] | 188% | 6.95 |  |  |
